Measured values: ChEMBL document CHEMBL3596093, “Synthesis and antimicrobial evaluation of 5-aryl-1,2,4-triazole-3-thione derivatives containing a rhodanine moiety” (2015)
Converted amounts (≈) assume the structure as drawn.

Key:
Staphylococcus aureus [1] = assay: Antibacterial activity against Staphylococcus aureus RN4220 after 24 hrs by two-fold serial dilution method; format: functional; details: RN4220, 24 h
Summary of the method: (§1)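 Broth microdilution MIC. Bacteria grown to mid-log phase in Mueller-Hinton broth, diluted 1000-fold, about 10^5 CFU/mL. Compounds from DMSO stocks, two-fold serial dilution from a final 64 µg/mL. Incubation at 37 °C for 24 h. Growth read as absorbance at 630 nm on a microplate reader. Run in triplicate.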

Staphylococcus aureus [2] = assay: Antibacterial activity against Staphylococcus aureus KCTC 209 after 24 hrs by two-fold serial dilution method; format: functional; details: KCTC 209, 24 h
Summary of the method: (§2)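 Strains grown to mid-log phase in Mueller-Hinton broth, then diluted 1000-fold in the same broth to about 10^5 CFU/mL. Compounds were made up as DMSO stocks and two-fold serially diluted from a final top concentration of 64 µg/mL. Incubation was 37 °C for 24 h. Growth was read as absorbance at 630 nm on a microplate reader. MIC assays were run in triplicate.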

Staphylococcus aureus [3] = assay: Antibacterial activity against Staphylococcus aureus KCTC 503 after 24 hrs by two-fold serial dilution method; format: functional; details: KCTC 503, 24 h; summary of the method: as §2
Streptococcus mutans [4] = assay: Antibacterial activity against Streptococcus mutans 3065 after 24 hrs by two-fold serial dilution method; format: functional; details: Streptococcus mutans, 3065, 24 h; summary of the method: as §2
Escherichia coli [5] = assay: Antibacterial activity against Escherichia coli KCTC 1924 after 24 hrs by two-fold serial dilution method; format: functional; details: KCTC 1924, 24 h; summary of the method: as §2
Escherichia coli [6] = assay: Antibacterial activity against Escherichia coli CCARM 1356 after 24 hrs by two-fold serial dilution method; format: functional; details: CCARM 1356, 24 h; summary of the method: as §2
Pseudomonas aeruginosa [7] = assay: Antibacterial activity against Pseudomonas aeruginosa 2742 after 24 hrs by two-fold serial dilution method; format: functional; details: Pseudomonas aeruginosa, 2742, 24 h; summary of the method: as §2
Pseudomonas aeruginosa [8] = assay: Antibacterial activity against Pseudomonas aeruginosa 2004 after 24 hrs by two-fold serial dilution method; format: functional; details: Pseudomonas aeruginosa, 2004, 24 h; summary of the method: as §2
Salmonella typhimurium = assay: Antibacterial activity against Salmonella typhimurium 2421 after 24 hrs by two-fold serial dilution method; format: functional, Salmonella enterica subsp. enterica serovar Typhimurium; details: Salmonella enterica, 2421, 24 h; summary of the method: as §2
Candida albicans [9] = assay: Antifungal activity against Candida albicans 7535 after 24 hrs by two-fold serial dilution method; format: functional; details: Candida albicans, 7535, 24 h
Staphylococcus aureus [10] = assay: Bactericidal activity against Staphylococcus aureus RN4220 after 24 hrs by agar plate method; format: functional; details: RN4220, 24 h
Summary of the method: (§3)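 Samples of 5 µL from MIC wells with no visible growth were plated onto fresh Mueller-Hinton agar and incubated a further 24 h at 37 °C. MBC is the lowest concentration giving no visible colony growth on the agar. Assays were run in triplicate.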

Staphylococcus aureus [11] = assay: Bactericidal activity against Staphylococcus aureus KCTC 209 after 24 hrs by agar plate method; format: functional; details: KCTC 209, 24 h; summary of the method: as §3
Staphylococcus aureus [12] = assay: Bactericidal activity against Staphylococcus aureus KCTC 503 after 24 hrs by agar plate method; format: functional; details: KCTC 503, 24 h
Summary of the method: (§4)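 5 µL from each well without visible growth plated on fresh Mueller-Hinton agar, then 37 °C for a further 24 h. MBC is the lowest concentration giving no visible colonies. Run in triplicate.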

Streptococcus mutans [13] = assay: Bactericidal activity against Streptococcus mutans 3065 after 24 hrs by agar plate method; format: functional; details: Streptococcus mutans, 3065, 24 h; summary of the method: as §3
Escherichia coli [14] = assay: Bactericidal activity against Escherichia coli KCTC 1924 after 24 hrs by agar plate method; format: functional; details: KCTC 1924, 24 h; summary of the method: as §3
Candida albicans [15] = assay: Fungicidal activity against Candida albicans 7535 after 24 hrs by agar plate method; format: functional; details: Candida albicans, 7535, 24 h
Staphylococcus aureus [16] = assay: Ratio of MBC to MIC for Staphylococcus aureus KCTC 209; format: functional
Summary of the method: (§5)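 The ratio divides MBC by MIC for the same strain. MIC comes from two-fold broth microdilution in Mueller-Hinton broth (about 10^5 CFU/mL, 37 °C, 24 h, absorbance at 630 nm). MBC comes from subculturing 5 µL from clear wells onto Mueller-Hinton agar for another 24 h at 37 °C, taken as the lowest concentration with no colonies.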

Staphylococcus aureus [17] = assay: Ratio of MBC to MIC for Staphylococcus aureus KCTC 503; format: functional; summary of the method: as §5
Escherichia coli [18] = assay: Ratio of MBC to MIC for Escherichia coli KCTC 1924; format: functional; summary of the method: as §5
Staphylococcus aureus [19] = assay: Antibacterial activity against methicillin-resistant Staphylococcus aureus CCARM 3167 after 24 hrs by two-fold serial dilution method; format: functional; details: CCARM 3167, 24 h; summary of the method: as §1
Staphylococcus aureus [20] = assay: Antibacterial activity against methicillin-resistant Staphylococcus aureus CCARM 3506 after 24 hrs by two-fold serial dilution method; format: functional; details: CCARM 3506, 24 h; summary of the method: as §1
Staphylococcus aureus [21] = assay: Antibacterial activity against quinolone-resistant Staphylococcus aureus CCARM 3505 after 24 hrs by two-fold serial dilution method; format: functional; details: CCARM 3505, 24 h; summary of the method: as §1
Staphylococcus aureus [22] = assay: Antibacterial activity against quinolone-resistant Staphylococcus aureus CCARM 3519 after 24 hrs by two-fold serial dilution method; format: functional; details: CCARM 3519, 24 h; summary of the method: as §1
Staphylococcus aureus [23] = assay: Bactericidal activity against methicillin-resistant Staphylococcus aureus CCARM 3167 after 24 hrs by agar plate method; format: functional; details: CCARM 3167, 24 h; summary of the method: as §4
Staphylococcus aureus [24] = assay: Bactericidal activity against methicillin-resistant Staphylococcus aureus CCARM 3506 after 24 hrs by agar plate method; format: functional; details: CCARM 3506, 24 h; summary of the method: as §4
Staphylococcus aureus [25] = assay: Bactericidal activity against quinolone-resistant Staphylococcus aureus CCARM 3505 after 24 hrs by agar plate method; format: functional; details: CCARM 3505, 24 h; summary of the method: as §4
Staphylococcus aureus [26] = assay: Bactericidal activity against quinolone-resistant Staphylococcus aureus CCARM 3519 after 24 hrs by agar plate method; format: functional; details: CCARM 3519, 24 h; summary of the method: as §4

## O=C(O)[C@H](Cc1ccccc1)N1C(=O)/C(=C/c2ccc(/C=N/n3c(-c4cccc(Cl)c4)n[nH]c3=S)cc2)SC1=S
Staphylococcus aureus [1]
  MIC: 8 µg/mL (≈ 13.2 µM)
Staphylococcus aureus [2]
  MIC: 8 µg/mL (≈ 13.2 µM)
Staphylococcus aureus [3]
  MIC: 8 µg/mL (≈ 13.2 µM)
Streptococcus mutans [4]
  MIC: 4 µg/mL (≈ 6.6 µM)
Escherichia coli [5]
  MIC: 8 µg/mL (≈ 13.2 µM)
Escherichia coli [6]
  MIC: > 128 µg/mL
Pseudomonas aeruginosa [7]
  MIC: > 128 µg/mL
Pseudomonas aeruginosa [8]
  MIC: > 128 µg/mL
Salmonella typhimurium
  MIC: > 128 µg/mL
Candida albicans [9]
  MIC: 8 µg/mL (≈ 13.2 µM)
Staphylococcus aureus [10]
  MBC: 8 µg/mL (≈ 13.2 µM)
Staphylococcus aureus [11]
  MBC: 16 µg/mL (≈ 26.4 µM)
Staphylococcus aureus [12]
  MBC: 16 µg/mL (≈ 26.4 µM)
Streptococcus mutans [13]
  MBC: > 32 µg/mL
Escherichia coli [14]
  MBC: 8 µg/mL (≈ 13.2 µM)
Candida albicans [15]
  MFC: 8 µg/mL (≈ 13.2 µM)
Staphylococcus aureus [16]
  Ratio: 2
Staphylococcus aureus [17]
  Ratio: <=4
Escherichia coli [18]
  Ratio: <=4
Staphylococcus aureus [19]
  MIC: 8 µg/mL (≈ 13.2 µM)
Staphylococcus aureus [20]
  MIC: 16 µg/mL (≈ 26.4 µM)
Staphylococcus aureus [21]
  MIC: 8 µg/mL (≈ 13.2 µM)
Staphylococcus aureus [22]
  MIC: 8 µg/mL (≈ 13.2 µM)
Staphylococcus aureus [23]
  MBC: 8 µg/mL (≈ 13.2 µM)
Staphylococcus aureus [24]
  MBC: 16 µg/mL (≈ 26.4 µM)
Staphylococcus aureus [25]
  MBC: 32 µg/mL (≈ 52.8 µM)
Staphylococcus aureus [26]
  MBC: 32 µg/mL (≈ 52.8 µM)

## COc1c(N2CCNC(C)C2)c(F)cc2c(=O)c(C(=O)O)cn(C3CC3)c12 (stereo not given) [GATIFLOXACIN]
Staphylococcus aureus [1]
  MIC: 0.25 µg/mL (≈ 0.666 µM)
Staphylococcus aureus [2]
  MIC: 2 µg/mL (≈ 5.33 µM)
Staphylococcus aureus [3]
  MIC: 4 µg/mL (≈ 10.7 µM)
Streptococcus mutans [4]
  MIC: 0.5 µg/mL (≈ 1.33 µM)
Escherichia coli [5]
  MIC: 2 µg/mL (≈ 5.33 µM)
Escherichia coli [6]
  MIC: 16 µg/mL (≈ 42.6 µM)
Pseudomonas aeruginosa [7]
  MIC: 1 µg/mL (≈ 2.66 µM)
Pseudomonas aeruginosa [8]
  MIC: 1 µg/mL (≈ 2.66 µM)
Salmonella typhimurium
  MIC: 0.5 µg/mL (≈ 1.33 µM)
Candida albicans [9]
  MIC: 0.5 µg/mL (≈ 1.33 µM)
Staphylococcus aureus [10]
  MBC: 0.25 µg/mL (≈ 0.666 µM)
Staphylococcus aureus [11]
  MBC: 2 µg/mL (≈ 5.33 µM)
Staphylococcus aureus [12]
  MBC: 4 µg/mL (≈ 10.7 µM)
Streptococcus mutans [13]
  MBC: 0.5 µg/mL (≈ 1.33 µM)
Escherichia coli [14]
  MBC: 2 µg/mL (≈ 5.33 µM)
Candida albicans [15]
  MFC: 0.5 µg/mL (≈ 1.33 µM)
Staphylococcus aureus [19]
  MIC: 2 µg/mL (≈ 5.33 µM)
Staphylococcus aureus [20]
  MIC: 2 µg/mL (≈ 5.33 µM)
Staphylococcus aureus [21]
  MIC: 8 µg/mL (≈ 21.3 µM)
Staphylococcus aureus [22]
  MIC: 4 µg/mL (≈ 10.7 µM)
Staphylococcus aureus [23]
  MBC: 2 µg/mL (≈ 5.33 µM)
Staphylococcus aureus [24]
  MBC: 2 µg/mL (≈ 5.33 µM)
Staphylococcus aureus [25]
  MBC: 8 µg/mL (≈ 21.3 µM)
Staphylococcus aureus [26]
  MBC: 4 µg/mL (≈ 10.7 µM)

## COc1c(N2C[C@@H]3CCCN[C@@H]3C2)c(F)cc2c(=O)c(C(=O)O)cn(C3CC3)c12 [MOXIFLOXACIN]
Staphylococcus aureus [1]
  MIC: 0.25 µg/mL (≈ 0.623 µM)
Staphylococcus aureus [3]
  MIC: 2 µg/mL (≈ 4.98 µM)
Streptococcus mutans [4]
  MIC: 0.25 µg/mL (≈ 0.623 µM)
Escherichia coli [6]
  MIC: 128 µg/mL (≈ 319 µM)
Pseudomonas aeruginosa [8]
  MIC: 2 µg/mL (≈ 4.98 µM)
Salmonella typhimurium
  MIC: 0.5 µg/mL (≈ 1.25 µM)
Candida albicans [9]
  MIC: 0.5 µg/mL (≈ 1.25 µM)
Staphylococcus aureus [10]
  MBC: 0.25 µg/mL (≈ 0.623 µM)
Staphylococcus aureus [12]
  MBC: 2 µg/mL (≈ 4.98 µM)
Streptococcus mutans [13]
  MBC: 0.25 µg/mL (≈ 0.623 µM)
Candida albicans [15]
  MFC: 0.5 µg/mL (≈ 1.25 µM)
Staphylococcus aureus [19]
  MIC: 1 µg/mL (≈ 2.49 µM)
Staphylococcus aureus [20]
  MIC: 1 µg/mL (≈ 2.49 µM)
Staphylococcus aureus [21]
  MIC: 4 µg/mL (≈ 9.96 µM)
Staphylococcus aureus [22]
  MIC: 4 µg/mL (≈ 9.96 µM)
Staphylococcus aureus [23]
  MBC: 1 µg/mL (≈ 2.49 µM)
Staphylococcus aureus [24]
  MBC: 1 µg/mL (≈ 2.49 µM)
Staphylococcus aureus [25]
  MBC: 4 µg/mL (≈ 9.96 µM)
Staphylococcus aureus [26]
  MBC: 4 µg/mL (≈ 9.96 µM)
